OX1R antag-1 – antagonists of human orexin 1 receptor (OX1R); O43613; OX1R-expressing cells, FRET antagonist read-out; inhibition, % at 6.6 µM; actives 1.8% (n = 330,000); in the data active = inhibition mostly above about 38%, no sharp cut-off; inactive = mostly below about 40%
Target sequence (O43613 whole entry, looked up): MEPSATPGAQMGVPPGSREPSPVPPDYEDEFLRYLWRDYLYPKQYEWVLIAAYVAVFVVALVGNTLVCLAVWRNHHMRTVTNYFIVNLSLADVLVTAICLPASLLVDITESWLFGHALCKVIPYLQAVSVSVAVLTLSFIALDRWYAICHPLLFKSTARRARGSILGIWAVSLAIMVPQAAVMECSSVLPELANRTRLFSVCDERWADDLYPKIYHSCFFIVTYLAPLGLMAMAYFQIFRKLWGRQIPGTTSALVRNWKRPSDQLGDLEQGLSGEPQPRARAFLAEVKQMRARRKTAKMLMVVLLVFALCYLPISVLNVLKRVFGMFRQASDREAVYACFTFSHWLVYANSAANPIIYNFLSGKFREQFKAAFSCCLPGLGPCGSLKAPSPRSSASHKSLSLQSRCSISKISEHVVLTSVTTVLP
OX1R antag-2 – human HCRTR1 antagonism; CHO/OX1R cells, Fluo-8 calcium fluorescence, orexin A; inhibition, % at 5 µM; actives 0.43% (n = 330,000); AID 434989;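 active = inhibition above its plate's threshold, mean inhibition of all tested compounds on the plate plus 3 SD, cut at about 37% in these data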
TAAR1 agonist – agonists of human TAAR1; CHO RD-HGA16 TAAR1, Fluo-8 calcium fluorescence; vehicle wells 0%, saturating PEA agonist 100%; actives 0.99% (n = 360,000); AID 624467; activation, % at 3 µM;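 active = activation above the mean activation of all test compounds in the run plus 3 SD, cut at about 38% in these data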
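System: CHO-derived RD-HGA16 cells with stable Gα16 and human TAAR1 / Times: 17-24 h plating, Fluo-8 75 min 37 °C, 30 min RT / Technique: calcium-sensitive Fluo-8 signal, excitation 470-495, emission 515-575 nm / Measure: % activation relative to PEA EC100 response / Benchmarks: DMSO and PEA EC100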
CHO parental Ca – signal in parental CHO cells, OX1R antagonist counter-screen. parental CHO-K1, ATP-induced calcium, Fluo-8 fluorescence. inhibition, % at 5.6 µM. actives 0.63% (n = 330,000);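 active = inhibition above that plate's mean sample inhibition plus 3 SD, cut at about 26% in these data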
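Material: parental CHO cells / Compound: single nominal dose of 5.6 µM per compound / Signal: Fluo-8 fluorescence / Replicates: singlicate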
GPR7 antag – antagonists of human GPR7 (neuropeptides B/W receptor 1). GPR7-expressing cells, fluorescence antagonist assay. inhibition, % at 4.4 µM. actives 1.1% (n = 290,000). AID 1861; in the data active = inhibition above about 16%, passing the limit was not always enough;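 also: cells stimulated with the agonist NPW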
TAAR1 antagonist – antagonists of human TAAR1; CHO RD-HGA16 TAAR1, Fluo-8 calcium fluorescence, antagonist; actives 1.5% (n = 360,000); inhibition, % at 3 µM; AID 624466; Q96RJ0;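 active = inhibition above a per-plate cutoff, the mean inhibition of test compounds on that plate plus 3 SD, cut at about 49% in these data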
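System: RD-HGA16 CHO cells with stable hTAAR1 and Gα16 | Probe or stimulus: EC80 β-phenethylamine stimulus | Dosing: 3 µM, single point | Times: Dye loading 75 min at 37 °C, then 30 min room temperature | Measured by: Fluo-8 calcium-sensitive fluorescence | Read-out basis: % inhibition of agonist calcium response | Replicates: n of 1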
A number is an active result; - = inactive; . = no result given. The list is not random: actives were taken first. Their share in the collection is about 4.6%.

SMILES | OX1R antag-1 | OX1R antag-2 | TAAR1 agonist | CHO parental Ca | GPR7 antag | TAAR1 antagonist
COCCCN1C(=O)C(CC(=O)NCc2cccs2)CC(C(=O)N2CCCCCC2)=C1C (configuration not stated) | . | . | - | . | . | -
CCN(CC)c1ccc(/C=C/c2cccc[n+]2C)c(OC)c1 | - | - | - | 36 | - | -
CCC(CO)Oc1cc(NCc2ccc(O)cc2)c2ncn(C(C)C)c2c1 (configuration not stated) | - | - | - | - | . | -
O=C(/C=C/c1cccs1)c1ccc(N2CCOCC2)cc1 | 65 | - | - | - | - | -
COCC(C)n1c(SCC(=O)Nc2cccnc2Cl)nc2ccccc2c1=O (configuration not stated) | . | . | - | . | . | -
Cc1cc(CSc2ccccc2)ccc1NC(=O)c1cccc([N+](=O)[O-])c1 | - | - | - | - | - | 49.1
O=C(CSc1nc2ccccc2c(=O)[nH]1)Nc1ccc(C(=O)O)cc1 | - | - | - | - | 20 | -
COC(=O)[C@]12CCCCC=C1N(Cc1cccc3ccccc13)C(=O)[C@H](CC(=O)NCc1ccc(OC)c(OC)c1)C2 | . | . | - | . | . | 49
O=C(Nc1ccc(S(=O)(=O)Nc2ccccc2)cc1)c1ccc(CN2CCOCC2)cc1 | - | - | - | - | 50 | -
Cc1cc(O)c(NC(=O)c2cccc([N+](=O)[O-])c2)cc1C | - | - | - | - | - | -
Cc1ccc(NC(=O)CC2SC3=NCCN3C2=O)cc1 (configuration not stated) | - | - | - | 33 | - | -
COc1ccc(-c2[nH]ncc2-c2ccc(Cl)cc2)c(O)c1 | - | - | - | 72 | - | -
COc1ccc(CCNC(=O)c2oc3ccccc3c2C)cc1 | - | - | - | - | . | -
O=C(NCc1cccc(C(F)(F)F)c1)c1cc(-c2ccccc2)nn1CC1CC(c2cccnc2)=NO1 (configuration not stated) | - | - | - | - | . | -
CCCNC(=O)C1(C)CCN(C(=O)c2cc(C(C)(C)C)nn2C)C1 (configuration not stated) | . | . | - | . | . | -
O=[N+]([O-])c1ccc2nc(-c3ccc(Cl)cc3)n(OCc3ccccc3)c2c1 | - | - | 39 | - | - | -
O=C(NCc1nnc(SCC(=O)N2CCCc3ccccc32)n1-c1ccccc1)c1cccc2ccccc12 | - | - | - | - | - | 50
O=C(O)c1ccc2c(c1)S(=O)(=O)c1cc(Cl)ccc1C2=O | 32 | - | - | - | . | -
COc1ccc(N(CC(=O)NCCSCc2ccco2)S(=O)(=O)c2ccccc2)cc1 | - | - | - | - | - | -
COc1cccc(N(C(=O)c2snc(C(N)=O)c2N)C(C(=O)NCc2ccccc2)c2ccc(O)cc2)c1 (configuration not stated) | - | - | - | - | - | 54
CC(C)C(c1nnnn1Cc1ccco1)N1CCN(c2nc3ccccc3s2)CC1 (configuration not stated) | - | - | - | - | - | 55
Cc1ccccc1C(=O)NC1CCCCN(C)C1=O (configuration not stated) | . | . | - | . | . | -
CCOC(=O)COc1ccc2c3c(c(=O)oc2c1)CCCC3 | - | - | - | - | - | -
N#C/C(=N\Nc1ccc(S(=O)(=O)N2CCCCCC2)cc1)C(N)=S | 49 | - | - | - | - | -
c1ccc(COn2nnc3ccccc32)c(COn2nnc3ccccc32)c1 | - | - | - | - | - | 55
SMILES | OX1R antag-1 | OX1R antag-2 | TAAR1 agonist | CHO parental Ca | GPR7 antag | TAAR1 antagonist
CCOCCCNC1=C(Cl)C(=O)c2ccccc2C1=O | 71 | - | - | - | - | -
O=C(Nc1ccc(Cl)cc1)Nc1ccccc1NS(=O)(=O)c1cccs1 | 60.4 | - | - | - | - | -
O=C(CNC(=O)C1COc2ccccc2O1)N/N=C/c1ccc(O)cc1O (configuration not stated) | - | - | 41 | - | - | -
CC1=C(C#N)C(=O)NC1(C)O (configuration not stated) | . | . | - | . | . | -
O=C(c1ccccc1Cl)N1CCN(C(=O)C2CCCO2)CC1 (configuration not stated) | . | . | - | . | . | -
CC(C)(C)c1ccc(CN(Cc2ccco2)Cc2nnnn2C2CCCC2)cc1 | - | - | - | 48 | - | -
COc1cccc(/C=N/NC(=O)c2cc3c(OC)ccc(OC)c3[nH]2)c1O | 47.8 | - | - | - | - | -
O=C(N/N=C/c1ccc2c(c1)OCO2)c1ccc(COc2cccc3cccnc23)cc1 | - | - | - | - | - | 49.4
COc1ccc(N2CCN(C(=O)c3ccc(CS(=O)(=O)c4ccc(OC)cc4)o3)CC2)cc1 | - | - | - | - | - | -
COc1cc(NC2=Nc3cccc4cccc2c34)cc(OC)c1OC | - | - | - | - | - | -
COc1cc(NS(=O)(=O)c2c(C)[nH]c(C)c2C(=O)N2CCCCC2)cc(OC)c1OC | - | - | - | - | - | -
Cc1ccccc1NC(=O)c1cc(S(=O)(=O)N2CCOCC2)ccc1F | 47 | - | - | - | - | -
COc1cccc(NC(=O)Cn2c3ccccc3c3nc4n(c(=O)c32)CCCS4)c1 | 37 | - | - | - | - | -
NS(=O)(=O)c1ccc(CCNc2ccn3nc(-c4cccc(C(F)(F)F)c4)cc3n2)cc1 | . | . | - | . | . | 61
C[C@@H]1CN([C@@H](C)CO)C(=O)CCCn2cc(nn2)CO[C@H]1CN(C)C(=O)Nc1cccc(F)c1 | . | . | - | . | . | -
CCOC(=O)c1c(C)oc2c1c(C(c1ccccc1)N1CCOCC1)c(O)c1ccccc12 (configuration not stated) | 61.7 | - | - | - | - | -
Cc1ccsc1C(=O)Nc1ccc(OCc2ccccc2)cc1 | - | - | - | - | - | 54
O=C(/C=C/c1cccc(F)c1)OCC(=O)N1CCc2ccccc21 | - | - | - | - | . | 48.6
C#CCOCCOCCOCCNc1nc(N2CCOCC2)nc(N2CCN(C(=O)CCCCCCCCCCNC(=O)[C@@H]([C@H](C)CC)n3cc(CCCCCN)nn3)CC2)n1 | - | - | - | - | . | -
CCCCCn1cc(CCC(=O)Nc2ccc(N(C)c3ccccn3)cc2)c2ccccc21 | . | . | - | . | . | -
O=C(c1ccc([N+](=O)[O-])cc1[N+](=O)[O-])N1CCN(C(=O)C2CCCO2)CC1 (configuration not stated) | 33.5 | - | - | - | . | -

Compound activity: PubChem BioAssay, The Scripps Research Institute Molecular Screening Center
